Experimental findings from ChEMBL document CHEMBL4673224, “Synthesis of 7-benzylguanosine cap-analogue conjugates for eIF4E targeted degradation” (Eur J Med Chem, 2019) are described below.

Calls of active or inactive are those of the source. The calls are words filed in the database; no cut-off is given here.

In experiment [1] the target is Eukaryotic translation initiation factor 4E (Homo sapiens) (UniProt P06730). The experiment in a line: Inhibition of eIF4E binding to m7GMP in immobilized resin with HEK293 lysate at 500 uM by western blot analysis based competitive binding assay. Type of experiment: subcellular. Summed up:
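Cap pull-down is carried out on m7GMP agarose. HEK293 lysate is freeze-thawed thrice and cleared at 20,000 × g, and 350 μg protein is loaded for 2 h at 4 °C. After washes, the resin is incubated overnight with 500 μM compound in Buffer A (50 mM HEPES-KOH pH 7.5, 150 mM KCl). eIF4E remaining on the resin is read by anti-eIF4E western blot. m7GMP is the positive control and DMSO the negative control.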
In general terms: A western blot detects proteins with antibodies after separation by electrophoresis.

For experiment [2] the target is unchanged. Kind of experiment: Inhibition of eIF4E binding to m7GDP in immobilized resin with HEK293 lysate at 500 uM by western blot analysis based competitive binding assay. Type of experiment: subcellular. As to conditions: time 12.0 hrs. Summed up:
(§1)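 350 μg protein bound to m7GDP agarose for 2 h at 4 °C, washed, then exposed to compound in Buffer A overnight. Bound protein eluted in LDS buffer and probed with anti-eIF4E antibody. m7GDP is the positive control and DMSO the negative control.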

The target of experiment [3] is T1, Protein cereblon/Eukaryotic translation initiation factor 4E (Homo sapiens) (UniProt P06730+Q96SW2). The experiment in a line: Protac activity at E3-liagse/eIF4E in human MDA-MB-231 cells assessed as reduction in eIF4E protein level at 25 to 200 uM after 24 to 72 hrs. Type of experiment: cell-based. The settings on record: dose 25-200 µM, time 24-72 hrs. Summed up: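 MDA-MB-231 cells are grown in RPMI-1640 with 10% FBS and 1 mM glutamine at 37 °C under 5% CO2. Cells are exposed to compound at 25–200 μM for 24–72 h, and eIF4E protein level is then assessed.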
T1 sequence (P06730 whole entry, looked up): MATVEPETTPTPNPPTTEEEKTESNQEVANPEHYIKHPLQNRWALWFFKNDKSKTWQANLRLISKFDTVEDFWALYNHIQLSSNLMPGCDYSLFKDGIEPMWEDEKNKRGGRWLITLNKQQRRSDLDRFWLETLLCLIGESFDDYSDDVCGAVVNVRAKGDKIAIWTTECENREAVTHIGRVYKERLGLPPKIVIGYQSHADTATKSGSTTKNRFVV
T1 sequence (Q96SW2 whole entry, looked up): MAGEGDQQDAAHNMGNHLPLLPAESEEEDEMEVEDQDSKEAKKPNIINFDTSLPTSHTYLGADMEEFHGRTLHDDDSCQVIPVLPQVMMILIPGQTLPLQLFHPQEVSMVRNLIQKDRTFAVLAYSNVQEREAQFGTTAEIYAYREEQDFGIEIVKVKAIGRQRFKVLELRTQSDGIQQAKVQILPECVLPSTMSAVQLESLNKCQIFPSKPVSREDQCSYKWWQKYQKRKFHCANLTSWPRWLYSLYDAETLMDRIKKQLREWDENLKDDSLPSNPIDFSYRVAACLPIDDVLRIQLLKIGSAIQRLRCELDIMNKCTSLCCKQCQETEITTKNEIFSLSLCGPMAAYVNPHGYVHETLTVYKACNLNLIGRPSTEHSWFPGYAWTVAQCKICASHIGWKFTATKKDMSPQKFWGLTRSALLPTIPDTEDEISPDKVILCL

Experiment [4] has as its target Eukaryotic translation initiation factor 4E (Homo sapiens) (UniProt P06730). Kind of experiment: Inhibition of eIF4E binding to m7GDP in immobilized resin with HEK293 lysate by western blot analysis based competitive binding assay. The settings on record: dose 50-500 µM. Type of experiment: subcellular. The method, boiled down:
as §1

The target in experiment [5] is T1, Protein cereblon/Eukaryotic translation initiation factor 4E (Homo sapiens). The experiment in a line: Protac activity at E3-ligase/eIF4E in human K562 cells assessed as intracellular eIF4E degradation by Western blot analysis. Type of experiment: cell-based.

Chain of Eukaryotic translation initiation factor 4E (Homo sapiens) (P06730 whole entry): as the sequence (P06730 whole entry, looked up) above

On to `Nc1nc2c(c(=O)[nH]1)[n+](Cc1ccc(F)cc1)cn2[C@@H]1O[C@H](COS(=O)(=O)NC(=O)CCC(=O)NCCCCCC(=O)Nc2cccc3c2CN(C2CCC(=O)NC2=O)C3=O)[C@@H](O)[C@H]1O` (stereo partly drawn), for which, in experiment [1], the inhibition entry was “inactive”. Same read-out and setting: the result for `Nc1nc2c(c(=O)[nH]1)[n+](Cc1ccccc1)cn2[C@@H]1O[C@H](COP(=O)(O)NCCCCCC(=O)Nc2cccc3c2CN(C2CCC(=O)NC2=O)C3=O)[C@@H](O)[C@H]1O` (stereo partly drawn) reads “inactive”. For `Nc1nc2c(c(=O)[nH]1)[n+](Cc1ccccc1)cn2[C@@H]1O[C@H](COP(=O)(O)OP(=O)(O)NCCOCCOCCOCCOCCOCCOCCOCCC(=O)Nc2cccc3c2CN(C2CCC(=O)NC2=O)C3=O)[C@@H](O)[C@H]1O` (stereo partly drawn), the inhibition result in experiment [2] is “Active”. The outcome in experiment [3] was inactive. For `Nc1nc2c(c(=O)[nH]1)[n+](Cc1ccccc1)cn2[C@@H]1O[C@H](COP(=O)(O)OP(=O)(O)NCCCCCC(=O)Nc2cccc3c2CN(C2CCC(=O)NC2=O)C3=O)[C@@H](O)[C@H]1O` (stereo partly drawn), in experiment [2], the inhibition result is “Active”. Also, the outcome in experiment [3] was inactive. Also, the inhibition result in experiment [4] was “Dose-dependent effect”. In the case of `Cc1ncsc1-c1ccc(CNC(=O)C2C[C@H](O)CN2C(=O)[C@@H](NC(=O)CCCCCNP(=O)(O)OP(=O)(O)OC[C@H]2O[C@@H](n3c[n+](Cc4ccc(F)cc4)c4c(=O)[nH]c(N)nc43)[C@H](O)[C@@H]2O)C(C)(C)C)cc1` (stereo partly drawn), the result in experiment [5] and in experiment [3] was inactive. The inhibition entry in experiment [2] is “Active”. Regarding `Nc1nc2c(ncn2[C@@H]2O[C@H](COS(=O)(=O)NC(=O)CCC(=O)NCCCCCC(=O)Nc3cccc4c3CN(C3CCC(=O)NC3=O)C4=O)[C@@H](O)[C@H]2O)c(=O)[nH]1` (stereo partly drawn), the inhibition result in experiment [1] was “inactive”. Same read-out and setting: the result for `Nc1nc2c(c(=O)[nH]1)[n+](Cc1ccccc1)cn2[C@@H]1O[C@H](COS(=O)(=O)NC(=O)CCC(=O)NCCCCCC(=O)Nc2cccc3c2CN(C2CCC(=O)NC2=O)C3=O)[C@@H](O)[C@H]1O` (stereo partly drawn) reads “inactive”.

Turning to `Nc1nc2c(c(=O)[nH]1)[n+](Cc1ccc(F)cc1)cn2[C@@H]1O[C@H](COP(=O)(O)OP(=O)(O)NCCOCCOCCOCCOCCOCCOCCOCCC(=O)Nc2cccc3c2CN(C2CCC(=O)NC2=O)C3=O)[C@@H](O)[C@H]1O` (stereo partly drawn), the inhibition entry in experiment [2] is “Active”. The outcome in experiment [3] was inactive. With `Nc1nc2c(ncn2[C@@H]2O[C@H](COP(=O)(O)OP(=O)(O)NCCOCCOCCOCCC(=O)Nc3cccc4c3CN(C3CCC(=O)NC3=O)C4=O)[C@@H](O)[C@H]2O)c(=O)[nH]1` (stereo partly drawn), in experiment [5], the outcome was inactive. Also, the inhibition entry in experiment [2] was “inactive”. With `Nc1nc2c(c(=O)[nH]1)[n+](Cc1ccc(F)cc1)cn2[C@@H]1O[C@H](COP(=O)(O)OP(=O)(O)NCCOCCOCCOCCC(=O)Nc2cccc3c2CN(C2CCC(=O)NC2=O)C3=O)[C@@H](O)[C@H]1O` (stereo partly drawn), the outcome in experiment [5] and in experiment [3] was inactive. Further, the inhibition entry in experiment [2] was “Active”. With `Cc1ncsc1-c1ccc(CNC(=O)C2C[C@H](O)CN2C(=O)[C@@H](NC(=O)CCCCCNP(=O)(O)OP(=O)(O)OC[C@H]2O[C@@H](n3c[n+](Cc4ccccc4)c4c(=O)[nH]c(N)nc43)[C@H](O)[C@@H]2O)C(C)(C)C)cc1` (stereo partly drawn), the result in experiment [5] and in experiment [3] was inactive. The inhibition entry in experiment [2] is “Active”. In the case of `Nc1nc2c(ncn2[C@@H]2O[C@H](COP(=O)(O)OP(=O)(O)NCCCCCC(=O)Nc3cccc4c3CN(C3CCC(=O)NC3=O)C4=O)[C@@H](O)[C@H]2O)c(=O)[nH]1` (stereo partly drawn), the inhibition result in experiment [2] was “inactive”. For the compound `Nc1nc2c(c(=O)[nH]1)[n+](Cc1ccc(F)cc1)cn2[C@@H]1O[C@H](COP(=O)(O)OP(=O)(O)NCCCCCC(=O)Nc2cccc3c2CN(C2CCC(=O)NC2=O)C3=O)[C@@H](O)[C@H]1O` (stereo partly drawn), the inhibition entry in experiment [2] is “Active”. In addition, the outcome in experiment [3] was inactive.

As to `Nc1nc2c(c(=O)[nH]1)[n+](Cc1ccccc1)cn2[C@@H]1O[C@H](COP(=O)(O)OP(=O)(O)NCCOCCOCCOCCC(=O)Nc2cccc3c2CN(C2CCC(=O)NC2=O)C3=O)[C@@H](O)[C@H]1O` (stereo partly drawn), the result in experiment [5] and in experiment [3] was inactive. Moreover, in experiment [2], the inhibition result is “Active”. Regarding `Nc1nc2c(ncn2[C@@H]2O[C@H](COP(=O)(O)OP(=O)(O)NCCOCCOCCOCCOCCOCCOCCOCCC(=O)Nc3cccc4c3CN(C3CCC(=O)NC3=O)C4=O)[C@@H](O)[C@H]2O)c(=O)[nH]1` (stereo partly drawn), the inhibition result in experiment [2] is “inactive”. Regarding `Nc1nc2c(ncn2[C@@H]2O[C@H](COP(=O)(O)NCCCCCC(=O)Nc3cccc4c3CN(C3CCC(=O)NC3=O)C4=O)[C@@H](O)[C@H]2O)c(=O)[nH]1` (stereo partly drawn), the inhibition entry in experiment [1] is “inactive”. The same measure, in the same setting: the result for `Nc1nc2c(c(=O)[nH]1)[n+](Cc1ccc(F)cc1)cn2[C@@H]1O[C@H](COP(=O)(O)NCCCCCC(=O)Nc2cccc3c2CN(C2CCC(=O)NC2=O)C3=O)[C@@H](O)[C@H]1O` (stereo partly drawn) reads “inactive”. As for `Cc1ncsc1-c1ccc(CNC(=O)C2C[C@H](O)CN2C(=O)[C@@H](NC(=O)CCCCCNP(=O)(O)OP(=O)(O)OC[C@H]2O[C@@H](n3cnc4c(=O)[nH]c(N)nc43)[C@H](O)[C@@H]2O)C(C)(C)C)cc1` (stereo partly drawn), the result in experiment [5] was inactive. In experiment [2], the inhibition result is “inactive”.
